Source: ChEMBL document CHEMBL4411261, “Down-Regulation of the Androgen Receptor by G-Quadruplex Ligands Sensitizes Castration-Resistant Prostate Cancer Cells to Enzalutamide” (J Med Chem, 2018)
The source made the active and inactive calls. The rule behind the calls is not given here.

Assays:
[1] = Stabilization of AGTGAGAGTGAGAGAGAGAGTGAGAGTGAGAGTGA/TCACTCTCACTCTCACTCTCTCTCTCACTCTCACT dsDNA (unknown origin) assessed as change in melting temperature at 16 uM after 16 hrs in presence of 100 mM K+ by CD spectra analysis
How it was run: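 CD: oligos at 4 μM final in 10 mM lithium cacodylate pH 7.4, 100 mM KCl, annealed 95 °C 5 min then 4 h room temperature; duplex from equimolar strands. Ligand 16 μM final, 16 h room temperature. Spectra 230−320 nm, 5 mm cell, two scans averaged at 20 °C, buffer-subtracted; melting from spectra 20−90 °C in 5 °C steps.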

[2] = tested on: Quadruplex DNA; assay: Stabilization of AR G-quadruplex oligonucleotide in human PC3 cells assessed as down-regulation of ITGB3 mRNA expression at IC50 after 48 hrs by RT-PCR analysis; type: cell-based
How it was run: (§1)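 PC-3 cells (RPMI-1640, 10% fetal calf serum) exposed at an equitoxic concentration. Expression of 92 cancer-mechanism genes measured on TaqMan Arrays. Change versus untreated cells computed by 2−ΔΔCt, with RNaseP as normalizer.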

[3] = tested on: CWR22R; assay: Synergistic cytotoxicity against human 22Rv1 cells expressing full length androgen receptor H875Y point mutant assessed as ED75 for Enzalutamide at 0.001 to 0.1 uM after 72 hrs by MTS assay; type: functional
How it was run: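 Cells in RPMI-1640 with 10% fetal calf serum were exposed to ligand (0.001−0.1 μM) plus enzalutamide (0.5−50 μM) at a fixed ratio, five concentrations, for 72 h at 37 °C, 5% CO2. Viability read by MTS absorbance at 490 nm after 4 h. Combination index computed at ED50 and ED75 by the Chou–Talalay method.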

[4] = tested on: Quadruplex DNA; assay: Stabilization of AR G-quadruplex oligonucleotide in human PC3 cells assessed as down-regulation of BAX mRNA expression at IC50 after 48 hrs by RT-PCR analysis; type: cell-based; how it was run: as §1

CN(C)CCCn1c(=O)c2ccc3c(=O)n(CCCN(C)C)c(=O)c4c5[nH]c6ccccc6[nH]c5c(c1=O)c2c34.Cl.Cl
ΔTm [1]: 2.7 °C
Activity [2]: Active
ED75 [3]: 370 nM
Activity [4]: Active
